Data on five compounds can be found in article PMC8448143 (Antimicrobial Agents and Chemotherapy, 2021).

For data set [1], the system named is SARS-CoV-2 (2019-nCoV/USA-WA1/2020). Description: SARS-CoV-2 antiviral assay. The settings on record: for Selectivity index: CC50/EC50; for EC90: Severe acute respiratory syndrome coronavirus 2, in Homo sapiens, 48 h. Type of data set: cell-based.
Data set [2] can be described thus: in vitro. The following applies: human.
Data set [3] in a line: in vitro. The settings on record: African green monkey.
Data set [4] concerns SARS-CoV-2 (2019-nCoV/USA-WA1/2020). Description: SARS-CoV-2 antiviral assay. The settings on record: for Selectivity index: Huh7.5 cells, CC50/EC50. Type of data set: cell-based.
A short description of data set [5]: in vitro. The following applies: human. This is another data set of the same source.
The test system of data set [6] is SARS-CoV-2 (2019-nCoV/USA-WA1/2020). Description: SARS-CoV-2 antiviral assay. The format is cell-based. The following applies: for Selectivity index: Caco-2 cells, CC50/EC50; for EC50 / EC90: Severe acute respiratory syndrome coronavirus 2, Caco-2, 48 h.
A short description of data set [7]: in vitro. The following applies: human. The source holds these as a separate data set.
Data set [8] concerns SARS-CoV-2 (2019-nCoV/USA-WA1/2020). Kind of data set: SARS-CoV-2 antiviral assay. The format is cell-based. The following applies: for Selectivity index: Calu-3 cells, CC50/EC50.
Data set [9] in a line: in vitro. The following applies: human. The source holds these as a separate data set.
For data set [10] the following is noted: in vivo, rhesus monkeys; cited from earlier work.
In a further data set the test system is human coronavirus 229E. Kind of data set: microbe, parasite or virus in culture. The format is cell-based. The settings on record: MRC5, 72 h.
For data set [11] the following is noted: ex vivo; cited from earlier work.
The subject of data set [12] is SARS-CoV-2. The settings on record: Calu-3 2B4 cells; cited from earlier work.
The conditions of data set [13]: cited from earlier work.
Data set [14] relates to SARS-CoV-2. The following applies: human alveolar epithelial (HAE) cells; cited from earlier work.
The test system of data set [15] is SARS-CoV-2 (2019-nCoV/USA-WA1/2020). Kind of data set: SARS-CoV-2 antiviral assay. Type of data set: cell-based. The settings on record: Vero E6 cells; CC50/EC50.
Data set [16] can be described thus: in vitro.
Data set [17] is described as follows: Seven-day oral pharmacokinetics and tolerability in Syrian hamsters. Type of data set: in vivo. An outline of the steps:
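Syrian hamsters in groups of 3 received vehicle or test compound by oral gavage every 12 h for 7 days, at 16.9 or 13.2 mg/kg body weight. Plasma levels of the prodrug and its nucleoside metabolite were followed after dosing. Animals were monitored for adverse clinical signs.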

Data set [18] in a line: in vitro. The following applies: both, human, plasma.
[19] abbreviates: Severe acute respiratory syndrome coronavirus 2, Huh7.5, 48 h.
The mark [20] stands for this setting: Severe acute respiratory syndrome coronavirus 2, Calu-3, 48 h.

“Also recorded” adds a separate entry of the source. Read-outs that look alike come from different tables or passages of the source.

As for `N#C[C@@]1(c2ccc3c(N)ncnn23)O[C@H](CO)[C@@H](O)[C@H]1O` [RVn, remdesivir nucleoside, reference compound], the Selectivity index is given as over 135 in [1] (PSC-human lung cells), over 312 in data set [4], over 104 in [6] and over 666 in [8]. Further, the EC90 in data set [1] worked out at 2620 nM; in [4] (setting [19]), 730 nM; in data set [6], 1750 nM; in [8] (setting [20]), 180 nM. Further, the CC50 in “in vitro [2]”, in “in vitro [3]”, in the data set “in vitro [5]”, in the data set “in vitro [7]” and in “in vitro [9]” was over 100000 nM in each case. For the same compound, the EC50 in data set [4] (setting [19]) stood at 320 nM; in data set [6], 960 nM; in data set [8] (setting [20]), 150 nM.

For the compound `CCC(CC)COC(=O)[C@H](C)N[P@](=O)(OC[C@H]1O[C@@](C#N)(c2ccc3c(N)ncnn23)[C@H](O)[C@@H]1O)Oc1ccccc1` [RDV, remdesivir, reference compound], the concentration for an effect of 90% (EC90) in data set [1] is 230 nM; with human coronavirus 229E it was 260 nM; in data set [4] (setting [19]) it was 120 nM; in data set [6], 280 nM; in data set [8] (setting [20]) it was 310 nM. Moreover, the “persistence in plasma after intravenous infusion” value in data set [10] is “less than 2 h”; in [13] (in vivo, COVID-19 patients), “less than 2 h”. In the data set “in vitro [3]”, this compound yielded a CC50 of 101000 nM. Further, the EC50 in the data set on human coronavirus 229E was 40 nM; in the data set with SARS-CoV-2 [12] it was 280 nM; in data set [4] (setting [19]), 60 nM; in data set [6], 170 nM; with SARS-CoV-2 [14] it was 10 nM; in data set [8] (setting [20]) it was 230 nM. The “half-life (t1/2) in human plasma” value in data set [11] is 1.15 h. Further, the “drop of plasma level after the intravenous infusion stopped” value in [13] (two patients with COVID-19, 1 h after the infusion stopped) is over 90%.

Turning to `CCCCCCCCCCCCCCCCOCCCOP(=O)(O)OC[C@H]1O[C@@](C#N)(c2ccc3c(N)ncnn23)[C@H](O)[C@@H]1O` [HDP-P-RVn, {(2R,3S,4R,5R)-5-(4-aminopyrrolo[2,1-f][1,2, 4]triazin-7-yl)-5-cyano-3,4-dihydroxytetrahydrofuran-2-yl}methyl [3-(hexadecyloxy)propyl] hydrogen phosphate], the concentration for an effect of 90% (EC90) is 940 nM in [1] and 400 nM in [4] (setting [19]). Besides, the Selectivity index in data set [15] is over 158; in data set [4], over 526. Besides, the CC50 in the data set “in vitro [3]” and in “in vitro [7]” was over 100000 nM each time. For the same compound, the EC50 in [4] was 190 nM; in [4] (setting [19]), under 200 nM.

Consider `CCCCCCCCCCCCCCCCCCOC[C@H](COP(=O)(O)OC[C@H]1O[C@@](C#N)(c2ccc3c(N)ncnn23)[C@H](O)[C@@H]1O)OCc1ccccc1` [ODBG-P-RVn, {(2R,3S,4R,5R)-5-(4-aminopyrrolo[2,1-f][1,2, 4]triazin-7-yl)-5-cyano-3,4-dihydroxytetrahydrofuran-2-yl]methyl [(R)-2-(benzyloxy)-3-(octadecyloxy)propyl] hydrogen phosphate], for which the Selectivity index in data set [1] (PSC-human lung cells) was found to be 410; in [15], 699; in data set [4], 449; in [6], 295; in data set [8], 327. For the same compound, the EC90 in data set [1] was found to be 260 nM; in the data set with human coronavirus 229E it was 540 nM; in [4] (setting [19]), 150 nM; in data set [6] it was 330 nM; in data set [8] (setting [20]), 330 nM. The CC50 in “in vitro [3]” was 97900 nM; in “in vitro [16]” it was 61500 to 98200 nM. The EC50 in the data set on human coronavirus 229E was 150 nM; in [4] (setting [19]), under 200 nM; in [6] it was 300 nM; in data set [8] (setting [20]) it was under 350 nM. Besides, in data set [17] (Syrian hamsters, oral gavage every 12 h for 7 days, 16.9 and 13.2 mg/kg), the tolerability result is “well tolerated; also recorded: well tolerated, and no adverse clinical signs were noted”. For the same compound, the “plasma level of ODBG-P-RVn relative to its EC90” value in data set [17] (Syrian hamsters, oral, at 12 h, days 1 and 7, EC90 in all cell lines studied) is given as “above the 90% effective concentration (EC90); also recorded: higher than the EC90”. Moreover, the time to peak (Tmax) in data set [17] (Syrian, hamster, plasma, po) amounted to 1 h. This compound gave a half-life in “in vitro [18]” of over 24 h.

For `CCCCCCCCCCCCCCCCCCOCCOP(=O)(O)OC[C@H]1O[C@@](C#N)(c2ccc3c(N)ncnn23)[C@H](O)[C@@H]1O` [ODE-P-RVn, {(2R,3S,4R,5R)-5-(4-aminopyrrolo[2,1-f][1,2, 4]triazin-7-yl)-5-cyano-3,4-dihydroxytetrahydrofuran-2-yl}methyl [2-(octadecyloxy)ethyl] hydrogen phosphate], the Selectivity index in data set [1] (PSC-human lung cells) is on record as over 454; in data set [15], over 333; in data set [4], over 526; in data set [6] it was over 129; in data set [8], 290. The EC50 in [1] (PSC-human lung cells, […]) is 220 nM; in [4] it was 190 nM; in data set [4] (setting [19]) it was under 200 nM; in data set [6] it was 770 nM; in [8], 340 nM; in data set [8] (setting [20]), under 350 nM. The 90% effect concentration (EC90) in data set [1] was 700 nM; in data set [4] (setting [19]) it was 370 nM; in [6] it was 1250 nM; in [8] (setting [20]), 640 nM. Besides, the CC50 in “in vitro [2]” was 98700 nM; in the data set “in vitro [3]” it was over 100000 nM; in “in vitro [5]”, over 100000 nM; in the data set “in vitro [7]” it was over 100000 nM; in the data set “in vitro [9]”, over 100000 nM.

What is called EC90 is the point of the concentration-response curve where the effect stands at 90%. In general, EC50 refers to the concentration needed to bring the measured effect to its halfway point. The term Tmax denotes the time at which the peak concentration occurs. What is called half-life is how long it takes for the measured level to halve.
